Assay results published in ChEMBL document CHEMBL1133718, “Structure-activity relationships and binding mode of styrylquinolines as potent inhibitors of HIV-1 integrase and replication of HIV-1 in cell culture” (J Med Chem, 2000).

How the values were obtained:
[1] = Toxic concentration, estimated by MTT transformation assay; format: ADME, organism-based, Human immunodeficiency virus 1; settings: CEM cells; read-out: TC50 (the source's name)
How it was run: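 Cell viability by MTT: MTT solution (7.5 mg/mL, in phosphate buffer) added to infected, drug-treated CEM wells. Incubation 4 h at 37 °C under CO2, formazan dissolved in 10% SDS/10 mM HCl, absorbance read at 570 nm.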

[2] = biological target: T1, Human immunodeficiency virus type 1 integrase (Human immunodeficiency virus 1, UniProt Q7ZJM1); test: Inhibitory activity against HIV-1 Integrase in 3'-end- processing
T1 sequence (Q7ZJM1 whole entry): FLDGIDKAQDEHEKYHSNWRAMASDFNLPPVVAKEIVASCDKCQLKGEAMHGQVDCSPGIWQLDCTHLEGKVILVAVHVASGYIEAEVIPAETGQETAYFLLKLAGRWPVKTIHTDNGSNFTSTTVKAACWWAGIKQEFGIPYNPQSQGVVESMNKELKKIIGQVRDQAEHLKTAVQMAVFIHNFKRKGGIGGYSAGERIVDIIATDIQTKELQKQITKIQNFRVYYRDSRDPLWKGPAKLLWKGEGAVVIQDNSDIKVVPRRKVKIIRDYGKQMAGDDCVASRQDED
How it was run: (§1)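 3'-processing: 0.5 pmol U5A/U5B annealed duplex with 1 pmol purified recombinant full-length HIV-1 IN in 20 mM Tris pH 7.2, 30 mM NaCl, 10% glycerol, 10 mM DTT, 0.01% NP40, plus 10 mM MnCl2.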

[3] = system: Human immunodeficiency virus 1; test: Antiviral activities against HIV-1 replication in CEM cells and its ability to lower the viral charge supernatants was reported; format: functional, organism-based; settings: Human immunodeficiency virus 1, CCRF-CEM
How it was run: (§2)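 CEM cells infected with cell-free HIV-1 ([…] clone, produced by transfecting P4 cells), in triplicate; virus removed 2 h post-infection, then DMSO-dissolved drug added in fresh medium at increasing concentrations. 72 h supernatants infected HeLa-CD4-βGal (P4) reporter cells for 24 h; lysates incubated with CPRG, absorbance at 570 nm. Some cases used p24 antigen ELISA.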

[4] = biological target: T1, Human immunodeficiency virus type 1 integrase; test: Inhibitory activity against HIV-1 Integrase in strand transfer (integration)
[5] = biological target: T1, Human immunodeficiency virus type 1 integrase; test: Inhibitory activity against Integrase in 3'-end- processing; how it was run: as §1
[6] = biological target: T1, Human immunodeficiency virus type 1 integrase; test: Inhibitory activity against Integrase in strand transfer (integration)
[7] = system: Human immunodeficiency virus 1; test: Inhibitory effect upon disintegration catalyzed by the (50-212) deletion mutant; format: functional
How it was run: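 Disintegration reaction run with 0.5 pmol D38U3 substrate and 2 pmol of the His-tagged F185K soluble HIV-1 integrase core domain (residues 50-212), expressed and purified recombinantly. Potency is reported as IC50.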

[8] = system: Human immunodeficiency virus 1; test: Antiviral activities against HIV-1 replication in CEM cells and its ability to lower the viral charge supernatants was reported; NR is not reached; format: functional, organism-based; settings: CCRF-CEM; how it was run: as §2
[9] = biological target: T1, Human immunodeficiency virus type 1 integrase; test: Inhibitory activity against HIV-1 Integrase in 3'-end- processing with purified recombinant enzyme
[10] = biological target: T1, Human immunodeficiency virus type 1 integrase; test: Inhibitory activity against HIV-1 Integrase in strand transfer (integration) with purified recombinant enzyme

Row | Compound | IC50 [3] [µM] | IC50 [5] [µM] | IC50 [6] [µM] | CC50 [1] [µM] | IC50 [2] [µM] | IC50 [4] [µM] | IC50 [7] [µM] | NR [8] | IC50 [9] [µM] | IC50 [10] [µM]
1 | O=C(O)c1ccc2ccc(/C=C/c3cc(Br)c(O)c(Br)c3)nc2c1O |  |  |  |  | 1.3 | 1.2 |  |  |  | 
2 | O=C(O)c1ccc2ccc(/C=C/c3ccccc3)nc2c1O |  |  |  | 31 | 5.3 | 2.1 | 3.4 | Not reached |  | 
3 | O=C(O)c1ccc2ccc(/C=C/c3ccco3)nc2c1O | > 100 |  |  | > 100 |  |  | 1.4 |  | 1.9 | 5.1
4 | Cc1ccc2ccc(C(=O)O)c(O)c2n1 | > 100 |  |  | > 100 |  | > 100 |  |  |  | 
5 | Nc1ccc(/C=C/c2ccc3ccc(C(=O)O)c(O)c3n2)cc1 | 50 |  |  | 100 | 3.5 | 2.2 | 12 |  |  | 
6 | CC(=O)Nc1ccc(/C=C/c2ccc3ccc(C(=O)O)c(O)c3n2)cc1 |  |  |  | 47 | 1.4 | 1.2 | 1.7 | Not reached |  | 
7 | O=C(O)c1ccc2ccc(CCc3ccc(O)c(O)c3)nc2c1O |  | 2.3 | 1.5 | 61 |  |  |  | Not reached |  | 
8 | O=C(O)c1ccc2ccc(/C=C/c3ccc([N+](=O)[O-])cc3)nc2c1O |  |  |  | 43 | 1.2 | 1.7 | 2.2 | Not reached |  | 
9 | O=C(O)c1ccc2ccc(/C=C/c3ccsc3)nc2c1O |  |  |  | 85 | 3.4 | 3 | 0.8 | Not reached |  | 
10 | O=C(O)c1ccc2ccc(/C=C/c3cccnc3)nc2c1O | > 100 |  |  | > 100 | 4.1 | 11 | 5.1 |  |  | 

Continued, in another order:

Row | IC50 [3] [µM] | IC50 [5] [µM] | IC50 [6] [µM] | Compound | CC50 [1] [µM] | IC50 [2] [µM] | IC50 [4] [µM] | IC50 [7] [µM] | NR [8] | IC50 [9] [µM] | IC50 [10] [µM]
11 | 54 |  |  | COc1ccc(/C=C/c2ccc3ccc(C(=O)O)c(O)c3n2)cc1O | 95 | 0.9 | 3.3 |  |  |  | 
12 | 6.8 | 4 | 4.9 | O=C(O)c1ccc2ccc(/C=C/c3cc(O)c(O)c(I)c3)nc2c1O | > 100 |  |  |  |  |  | 
13 | 80 |  |  | O=C(O)c1ccc2ccc(/C=C/c3ccc(O)cc3O)nc2c1O | > 100 |  |  |  |  |  | 
14 | 12 | 0.7 | 1.7 | COc1cc(/C=C/c2ccc3ccc(C(=O)O)c(O)c3n2)cc(O)c1O | > 100 |  |  |  |  |  | 
15 | 9 |  |  | COc1cc(/C=C/c2ccc3ccc(C(=O)O)c(O)c3n2)cc(OC)c1O | > 100 | 4.9 | 4.5 |  |  |  | 
16 | 95 |  |  | O=C(O)c1ccc2ccc(/C=C/c3ccc(O)cc3)nc2c1O | > 100 | 1.6 | 1.6 |  |  |  | 
17 | 1.3 |  |  | O=C(O)c1ccc2ccc(/C=C/c3ccc(O)c(O)c3)nc2c1O | > 100 |  |  |  |  |  | 
18 | 1.2 |  |  | O=C(O)c1ccc2ccc(/C=C/c3cc(O)c(O)c(O)c3)nc2c1O | 10 |  |  |  |  |  | 
19 | > 100 | 3.2 | 3.2 | O=C(O)c1ccc2ccc(/C=C/c3cc(O)cc(O)c3)nc2c1O | > 100 |  |  |  |  |  | 
20 |  | > 100 | > 100 | COC(=O)c1ccc2ccc(/C=C/c3ccc(O)c(O)c3)nc2c1O | 9.2 |  |  |  | Not reached |  | 
21 |  | > 100 | > 100 | Oc1ccc(/C=C/c2ccc3c(Cl)cc(Cl)c(O)c3n2)cc1O | 17 |  |  |  | Not reached |  | 
22 | 3 |  |  | COc1cc(/C=C/c2ccc3ccc(C(=O)O)c(O)c3n2)ccc1O | 95 | 2.8 | 3.7 |  |  |  | 
